Among the data in PubChem BioAssay AID624204 (Sanford-Burnham Center for Chemical Genomics, 2012) are inhibition values, retold here.

The inhibition is the drop in the measured response relative to a control, in per cent.

Screen size: about 360,000 compounds; about 770 (0.21%) were called active. The sample as a whole holds a higher share of actives than the screen did. Unmarked numbers belong to inactive results.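 Rule for the calls: active = inhibition at least 30% at 10 µM, raw YFP signal under a set limit, fluorescence ratio 0.5 to 1.5; inactive = the rest.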

Chain of Sentrin-specific protease 1 (Homo sapiens) (Q9P0U3 419-644 limits assumed): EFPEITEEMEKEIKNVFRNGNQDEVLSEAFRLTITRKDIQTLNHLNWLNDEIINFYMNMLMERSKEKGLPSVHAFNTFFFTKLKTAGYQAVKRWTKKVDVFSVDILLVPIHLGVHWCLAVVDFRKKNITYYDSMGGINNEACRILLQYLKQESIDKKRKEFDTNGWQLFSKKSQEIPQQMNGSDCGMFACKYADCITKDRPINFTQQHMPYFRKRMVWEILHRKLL

In this experiment the target is Sentrin-specific protease 1 (Homo sapiens) (UniProt Q9P0U3). The experiment is described as follows: blockers of SENP1 SUMO protease activity – biochemical, FRET, uHTS, primary screen (AID 624204).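 Note: 0% = enzyme with DMSO and 100% = no enzyme wells.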 As to conditions: recombinant SENP1 catalytic domain, CyPet-SUMO1-YPet FRET cleavage; at 10 µM; hits give high values. The method, boiled down: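 system = hSENP1 catalytic domain, recombinant | reagent = SFCypet-SUMO1-SFYpet substrate at 25 nM | doses = one dose per compound, 10 µM, 0.5% DMSO | incubation = enzyme reaction for 50 min at room temperature, dark | measured by = FRET, CFP and YFP emission | controls = no-enzyme low, enzyme-DMSO high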
As for `Cn1cc(/C=C/C(=O)N2CCCC(C(=O)c3ccc(C(F)(F)F)cc3)C2)cn1` (centres undefined), the inhibition is 0.414%.

For the compound `CCN1C(=O)/C(=C2\SC(N3CCCCC3)=NC2=O)c2ccccc21`, the inhibition was 1.36%.

For the compound `CCOC(=O)N(C)c1c(CC)nc2c(OCc3ccccc3C(=O)OC)cccn12`, the inhibition was 0.268%.

In the case of `N/C(=N\OC(=O)c1ccc2c(c1)OCO2)c1ccc(Br)cc1`, the inhibition is 2.72%.

In the case of `Cc1ccc(Nc2nc(Cl)c(C=O)s2)cc1`, the inhibition was -32.5%.

Consider `COc1ccc(N2C(=O)CC(N3CCC(C(N)=O)CC3)C2=O)cc1` (centres undefined), for which the inhibition was -0.137%.

Take `COc1ccc2c(c1)c(=O)c(C(=O)c1ccc(Cl)cc1)cn2CC(=O)Nc1ccc(F)cc1`: the inhibition is -1.49%.

Consider `N#CCC(=O)NC1CCC(CC2CCC(NC(=O)CC#N)CC2)CC1` (centres undefined), for which the inhibition is -0.386%.

On to `COc1cccc(COC(=O)C2CCN(S(=O)(=O)c3cccs3)CC2)c1OC`, for which the inhibition was -0.283%.

As for `N/C(=N\OC(=O)N1c2ccccc2Sc2ccccc21)c1ccc(Br)cc1`, the inhibition is 45.8% (active).

Consider `O=C(c1ccc(-n2cnnn2)cc1)N1CCN(C(c2ccccc2)c2ccccc2)CC1`, for which the inhibition is 0.954%.

For the compound `N/C(=N\OC(=O)CCc1ccccc1)c1ccc(Cl)cc1`, the inhibition is 4.15%.

For `O=C(O)CCCC(=O)N1N=C(c2ccco2)CC1c1ccco1` (centres undefined), the inhibition is 0.794%.

Consider `COc1ccc(S(=O)(=O)N2CCC(C(=O)NCCC(=O)NCCc3cccc(F)c3)CC2)cc1`, for which the inhibition was 1.66%.

`Cc1ccc2c(c1)N(C(=O)CCC(=O)N1CCc3ccccc3C1)CCO2`: the inhibition was 1.45%.

Regarding `COc1ccc(CCNS(=O)(=O)c2cc3c(cc2C)NC(=O)CO3)cc1OC`, the inhibition was 2.06%.

`COc1ccc(Cl)cc1C=CC=NNC(=O)c1ccncc1`: the inhibition was 2.79%.

Take `O=C(CSc1nnc(-c2ccncc2)n1-c1ccc(Cl)cc1)Nc1ccc(C(=O)O)cc1`: the inhibition was 0.469%.

Regarding `Cc1ccc(Nc2nc(N)nc(CSc3nnc(C)s3)n2)cc1`, the inhibition was 3.47%.

Regarding `COCC(C)NC(=O)c1ccc(-n2nc(C(F)(F)F)cc2-c2cccs2)cc1` (centres undefined), the inhibition was -1.75%.

With `CCOC(=O)C1CCN(c2ncnc3c2c(-c2ccccc2)cn3-c2ccc(C)cc2)CC1`, the inhibition was 47.1% (active).

In the case of `Cc1cccc(C)c1NC(=O)C(c1cccc2ccccc12)n1c(=O)c(-c2ccco2)nc2ccccc21` (centres undefined), the inhibition is -49.2%.

On to `CC(=O)Nc1ccc(Sc2ccccc2C(=O)N2CCCC2)cn1`, for which the inhibition was 0.55%.

As for `O=C(CCN1C(=O)/C(=C/c2cccs2)SC1=S)NNC(=O)c1cccc(O)c1`, the inhibition was 72.7% (active).

With `CC1CCN(C2=NC(=O)/C(=C/c3cn[nH]c3-c3ccccc3)S2)CC1`, the inhibition was -1.05%.

`Fc1ccc(CNCc2ccc(Br)cc2)cc1`: the inhibition was 0.319%.

On to `O=C(CN1CCOCC1)Nc1c(-c2ccccc2)c2cc(Br)ccc2[nH]c1=O`, for which the inhibition is -0.407%.

For `COc1ccc(-c2c(C#N)cnc(C)c2C)c(O)c1OC`, the inhibition is 0.472%.

Consider `CC(=O)c1cccc(-c2cnc3c(NC=O)cc(-c4ccc(N(C)C)cc4)cn23)c1`, for which the inhibition is 50% (active).

Turning to `COc1ccc(C(=O)OC(C)C(=O)NC2CCCC2)cc1S(=O)(=O)N1CCOCC1` (centres undefined), the inhibition is 2.06%.

Regarding `c1coc(-c2nc3nc4ccccc4n3nc2-c2ccco2)c1`, the inhibition was 86.8% (active).

Turning to `CCOc1cc(/C=C2\SC(N3CCCCC3)=NC2=O)ccc1O`, the inhibition is 56.6% (active).

On to `Cn1c(-c2sccc2OCc2cccc(C(F)(F)F)c2)n[nH]c1=S`, for which the inhibition was 2.98%.

With `NC1=NN(c2cccc(C(=O)O)c2)C(=O)C1`, the inhibition was 4.58%.

On to `Cc1cccc(C)c1Nc1c(-c2ccccc2O)nc2ncccn12`, for which the inhibition was 32.1% (active).

As to `Cc1ccc(NC(=O)Cn2c(=O)n(CCC(=O)NC3CCN(Cc4ccccc4)CC3)c(=O)c3ccccc32)cc1`, the inhibition is 2.04%.

`COc1ccc2oc(C(=O)OCC(=O)N(CC(C)C)c3c(N)n(Cc4ccccc4)c(=O)[nH]c3=O)c(C)c2c1`: the inhibition is -9.9%.

In the case of `O=C(NCc1cccnc1)c1ccccc1NC(=O)c1c(F)cccc1F`, the inhibition was 3.29%.

In the case of `CCOc1ccc(N(CC(=O)Nc2cccc(OC)c2)S(C)(=O)=O)cc1`, the inhibition was -0.216%.

Regarding `Cc1cccc(N(C(=O)Cc2cccs2)C(C(=O)NCc2ccco2)c2ccncc2)c1` (centres undefined), the inhibition was -0.142%.

With `CCOC(=O)CCC(=O)OCC(=O)NC(C)C1CC2CCC1C2` (centres undefined), the inhibition was 2.09%.

As to `O=C(Nc1ccc(F)cc1F)N1CCCN(CCOc2ccccc2)CC1`, the inhibition was -1.95%.

Turning to `CC(C)(C)OC(=O)C[C@@H]1C/C=C\C[C@@H](CC(=O)N[C@@H](CO)Cc2ccccc2)C(=O)N2CCC[C@H]2COC1=O`, the inhibition was 1.24%.

For the compound `CCn1nc(C(=O)NNC(=O)C2CSC3(C)CCC(=O)N23)c2ccccc2c1=O` (centres undefined), the inhibition was 1.35%.

Consider `CN(C)CCN(Cc1ccccc1)S(=O)(=O)c1csc(C(N)=O)c1`, for which the inhibition was 3.33%.

For the compound `CCCS(=O)(=O)N1CCCC(C(=O)NCCN2CCCCC2C)C1` (centres undefined), the inhibition is -23.8%.

As for `CCOc1ccc(OCC(=O)OC(C)C(=O)NC2CCCCC2C)cc1` (centres undefined), the inhibition was 0.477%.

In the case of `COc1cccc(CNC(=O)C2CCCN(S(=O)(=O)N3CC(C)CC(C)C3)C2)c1` (centres undefined), the inhibition was -0.397%.

Turning to `COC(=O)C(C)N=Cc1ccccc1` (centres undefined), the inhibition was 3.52%.

For the compound `Cc1ccc(N=C2NC(=O)c3cccc([N+](=O)[O-])c32)cc1`, the inhibition is 1.42%.

Turning to `Cc1ccc(C(=O)N/N=C\c2cc(Br)c(Br)o2)cn1`, the inhibition is 41.1% (active).

`O=C(N/N=C/c1ccc(Br)o1)c1cncc(Br)c1`: the inhibition was 0.704%.

Turning to `O=C(COC(=O)/C=C/c1ccc(Br)o1)Nc1cccc(S(=O)(=O)N2CCOCC2)c1`, the inhibition was -7.92%.

For the compound `Cc1ccccc1Nc1c(-c2ccccc2)nc2ncccn12`, the inhibition was 14.2%.

For `Cc1nc2nc(C)c(CCC(=O)N3CCN(c4ccccc4)CC3)c(C)n2n1`, the inhibition was 0.72%.

Take `Cc1c(C(=O)NCCN2C(=O)S/C(=C\c3cccs3)C2=O)cccc1[N+](=O)[O-]`: the inhibition was 5.33%.

Consider `CCCCn1nnnc1NCc1cc(OC)c(OC)c(OC)c1`, for which the inhibition was 1.02%.

Consider `FC(F)(F)c1ccc(-n2cn[nH]c2=S)cc1`, for which the inhibition is -0.325%.

For `CCN(CC)c1ccc(S(=O)(=O)N2CCOCC2)cc1NC(=O)CSc1cccc[n+]1[O-]`, the inhibition is 3.85%.
